Data taken from ChEMBL document CHEMBL3784923, “Azathioprine pharmacokinetics after intravenous, oral, delayed release oral and rectal foam administration” (Gut, 1996).

Assays:
[1] = Oral bioavailability in uraemic patient (8 patients) at 100 mg; details: human, in vivo
[2] = Volume of distribution at steady state in uraemic patient (15 patients) at 100 mg, iv; details: human, in vivo
[3] = Tmax in uraemic patient (8 patients) at 100 mg, po; details: human, in vivo
[4] = Stability in plasma (unknown origin) using compound stored in frozen condition; type: ADME, cell-free; details: unidentified
[5] = Cmax in uraemic patient (8 patients) at 100 mg, po; details: human, in vivo
[6] = Clearance in uraemic patient (15 patients) at 100 mg, iv; details: human, in vivo
[7] = Stability in whole blood (unknown origin) using compound stored in ice water slurry; type: ADME, tissue-based; details: unidentified
Homo sapiens = organism: Homo sapiens; assay: Toxicity in inflammatory bowel disease patient assessed as induction of leucopenia; type: organism-based; details: in vivo
[8] = Stability in plasma (unknown origin) at room temperature; type: ADME, cell-free; details: unidentified
Method in brief: (§1)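 6MP in plasma was held at room temperature, both unextracted and after extraction, and measured by HPLC.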

[9] = Stability of the compound in extracted form in plasma (unknown origin) at room temperature; type: ADME, cell-free; details: unidentified; method in brief: as §1
[10] = Drug excretion in feces of human treated with Eudragit coated tablets; type: ADME, tissue-based; details: faeces, po, read-out: Drug excretion

**Q.** With `Cn1cnc([N+](=O)[O-])c1Sc1ncnc2nc[nH]c12` [AZATHIOPRINE] as the compound, how does the bioavailability [1] read?
**A.** 41%

**Q.** And the Vd [2]?
**A.** 9.3 L/kg

**Q.** What about the Tmax [3] of the same compound?
**A.** 1.5 h

**Q.** What about the Stability [4] of the same compound?
**A.** <= 1 yr

**Q.** What about the Cmax [5] of the same compound?
**A.** 22 ng/mL

**Q.** And the clearance [6]?
**A.** 103 mL/min/kg

**Q.** And the Stability [7]?
**A.** <= 5 hr

**Q.** And the Activity (Homo sapiens)?
**A.** 2%

**Q.** What does the source list for `Sc1ncnc2nc[nH]c12` [MERCAPTOPURINE ANHYDROUS]?
**A.** Stability [4]: <= 1 yr; Stability [7]: <= 5 hr; Stability [8]: 4 h; Stability [9]: <= 30 hr; Activity (Homo sapiens): 2%

**Q.** With `Nc1ccc(O)c(C(=O)O)c1` [MESALAMINE] as the compound, how does the dose excreted [10] read?
**A.** 25%
